Data published in ChEMBL document CHEMBL4138159, “Design, synthesis and evaluation of amino-substituted 1H-phenalen-1-ones as anti-leishmanial agents” (Eur J Med Chem, 2018).
Activity calls are given as the source filed them. The calls are words filed in the database; no cut-off is given here.

Tests used:
Leishmania amazonensis [1] = test: Antileishmanial activity against Leishmania amazonensis MHOM/BR/77/LTB0016 promastigotes after 72 hrs by Alamarblue assay; type: functional, organism-based; details: MHOM/BR/77/LTB0016, 72 h
Outline: (§1)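 Log-phase promastigotes (10⁵/well, grown in Schneider's medium with 10% FBS at 26 °C) added to serial compound dilutions in phenol red-free RPMI 1640 with 10% heat-inactivated FBS, plus 10% alamarBlue. Incubated 72 h at 27 °C in the dark. Read at 560 nm against 590 nm reference. Single-concentration screen at 25 µM. IC50 by non-linear regression. Three experiments, each in duplicate.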

Leishmania donovani [2] = test: Antileishmanial activity against Leishmania donovani MHOM/IN/90/GE1F8R promastigotes after 72 hrs by Alamarblue assay; type: functional, organism-based; outline: as §1
Leishmania donovani [3] = test: Antileishmanial activity against Leishmania donovani MHOM/IN/90/GE1F8R promastigotes at 25 uM after 72 hrs by Alamarblue assay relative to control; type: functional; outline: as §1
Leishmania amazonensis [4] = test: Antileishmanial activity against Leishmania amazonensis MHOM/BR/77/LTB0016 promastigotes at 25 uM after 72 hrs by Alamarblue assay relative to control; type: functional; outline: as §1
[5] = Cytotoxicity against mouse J774A.1 cells; type: cell-based, J774.A1
[6] = Selectivity index, ratio of CC50 for mouse J774A.1 cells to IC50 for Leishmania amazonensis MHOM/BR/77/LTB0016 amastigotes infected in mouse J774A.1 cells; type: toxicity, cell-based; details: read-out: Ratio CC50/IC50
Outline: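 SI = CC50 in J774A.1 macrophages divided by IC50 against intracellular L. amazonensis amastigotes.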

Leishmania amazonensis [7] = test: Potency index, ratio of miltefosine IC50 to compound IC50 for Leishmania amazonensis MHOM/BR/77/LTB0016 amastigotes infected in mouse J774A.1 cells; type: functional
Leishmania amazonensis [8] = test: Antileishmanial activity against Leishmania amazonensis MHOM/BR/77/LTB0016 amastigotes infected in mouse J774A.1 cells assessed as reduction in transformation of rescued amastigotes to promastiogtes after 24 hrs by Alamarblue assay; type: functional, organism-based; details: MHOM/BR/77/LTB0016, J774.A1, 24 h
Leishmania amazonensis [9] = test: Induction of mitochondrial membrane potential loss in Leishmania amazonensis MHOM/BR/77/LTB0016 promastigotes at antileishmanial IC90 after 24 hrs by JC-1 staining-based spectrofluorometric analysis; type: functional, organism-based
Leishmania donovani [10] = test: Antileishmanial activity against Leishmania donovani MHOM/SD/00/1S-2D promastigotes preincubated for 2 hrs followed by compound wash measured after 48 hrs by MTT assay; type: functional, organism-based

| Structure (SMILES) | IC50 (Leishmania amazonensis [1]) [µM] | IC50 (Leishmania donovani [2]) [µM] | also measured |
| --- | --- | --- | --- |
| O=C1C(N2CCN(c3ncccn3)CC2)=Cc2cccc3cccc1c23 | > 25 | > 25 |  |
| O=C1C(Nc2ccccc2)=Cc2cccc3cccc1c23 | > 25 | > 25 |  |
| CN(CCO)c1ccc2cccc3c2c1C(=O)C=C3 | > 25 | > 25 |  |
| O=C1C=Cc2cccc3ccc(Nc4ccccc4)c1c23 | > 25 | > 25 |  |
| CCCNC1=Cc2cccc3cccc(c23)C1=O | > 25 | > 25 | Activity (Leishmania donovani [3]): <25%; Activity (Leishmania amazonensis [4]): <25% |
| CN(C)CCNc1ccc2cccc3c2c1C=CC3=O | 7.2 | 32.7 |  |
| O=C1C(NCc2ccccc2)=Cc2cccc3cccc1c23 | > 25 | > 25 |  |
| N#Cc1ccc(NC2=Cc3cccc4cccc(c34)C2=O)cc1 | > 25 | > 25 |  |
| Nc1ccc2cccc3c2c1C(=O)C=C3 | 26.2 | > 25 |  |
| O=C1C=Cc2cccc3ccc(N4CCN(c5ncccn5)CC4)c1c23 | > 25 | > 25 |  |
| CN(C)CCNC1=Cc2cccc3cccc(c23)C1=O | 6 | 9.6 | CC50 [5]: 122 µM; selectivity ratio [6]: 136; Ratio IC50 (Leishmania amazonensis [7]): 3 - 5; IC50 (Leishmania amazonensis [8]): 0.9 µM; Activity (Leishmania amazonensis [9]): Active |
| O=C1C=Cc2c(N3CCN(Cc4ccccc4)CC3)ccc3cccc1c23 | 17.5 | 26.3 |  |
| NC1=Cc2cccc3cccc(c23)C1=O | > 25 | > 25 | Activity (Leishmania donovani [3]): <25%; Activity (Leishmania amazonensis [4]): <25% |
| O=C1C=Cc2cccc3ccc(Nc4cccnc4)c1c23 | > 25 | > 25 |  |
| O=C1C=C(N2CCCCC2)c2cccc3cccc1c23 | > 25 | > 25 |  |
| O=C1C(O)=Cc2cccc3ccc(-c4ccccc4)c1c23 |  |  | IC50 (Leishmania donovani [10]): 35 to 40 µM |
| O=C1C=Cc2cccc3ccc(N4CCN(Cc5ccccc5)CC4)c1c23 | 11.6 | 14 | CC50 [5]: 91.7 µM; selectivity ratio [6]: 153; Ratio IC50 (Leishmania amazonensis [7]): 3 - 5; IC50 (Leishmania amazonensis [8]): 0.6 µM; Activity (Leishmania amazonensis [9]): inactive |
| CCCNC1=CC(=O)c2cccc3cccc1c23 | > 25 | > 25 |  |
| O=C1C=C(N2CCOCC2)c2cccc3cccc1c23 | > 25 | > 25 |  |
| O=C1C=Cc2cccc3cccc1c23 [PERINAPHTHENONE] | > 25 | > 25 |  |
| O=C1C=Cc2cccc3ccc(O)c1c23 | > 25 | > 25 |  |

| Structure (SMILES) | IC50 (Leishmania amazonensis [1]) [µM] | IC50 (Leishmania donovani [2]) [µM] | also measured |
| --- | --- | --- | --- |
| O=C1C(N2CCN(Cc3ccccc3)CC2)=Cc2cccc3cccc1c23 | 24 | 26.4 | CC50 [5]: 122 µM; selectivity ratio [6]: 51; IC50 (Leishmania amazonensis [8]): 2.4 µM; Activity (Leishmania amazonensis [9]): inactive |
| O=C1C=Cc2cccc3ccc(NCc4ccccc4)c1c23 | 3.5 | 8.3 | CC50 [5]: 9.4 µM; selectivity ratio [6]: 4.1; IC50 (Leishmania amazonensis [8]): 2.3 µM; Activity (Leishmania amazonensis [9]): Active |
| CN(CCO)C1=CC(=O)c2cccc3cccc1c23 | > 25 | > 25 |  |
| CN(C)CCNc1ccc2cccc3c2c1C(=O)C=C3 | 1.4 | 2.8 | CC50 [5]: 38.9 µM; selectivity ratio [6]: 55.6; IC50 (Leishmania amazonensis [8]): 0.7 µM; Activity (Leishmania amazonensis [9]): Active |
| O=C1C=Cc2c(NCc3ccccc3)ccc3cccc1c23 | > 25 | > 25 |  |
| O=C1C=Cc2cccc3ccc(N4CCCCC4)c1c23 | > 25 | > 25 |  |
| CCCNc1ccc2cccc3c2c1C(=O)C=C3 | > 25 | > 25 |  |
| O=C1C(Nc2cccnc2)=Cc2cccc3cccc1c23 | > 25 | > 25 | Activity (Leishmania donovani [3]): <25%; Activity (Leishmania amazonensis [4]): <25% |
| CCCCCCCCCCCCCCCCOP(=O)([O-])OCC[N+](C)(C)C [MILTEFOSINE] | 6.5 | 3.3 | CC50 [5]: 73.7 µM; selectivity ratio [6]: 23.8; IC50 (Leishmania amazonensis [8]): 3.1 µM; Activity (Leishmania amazonensis [9]): Active |
| O=C1C=Cc2cccc3ccc(N4CCOCC4)c1c23 | > 25 | > 25 |  |
| O=C1C=C(N2CCN(Cc3ccccc3)CC2)c2cccc3cccc1c23 | 9.7 | 24 | CC50 [5]: 28.5 µM; selectivity ratio [6]: 26; IC50 (Leishmania amazonensis [8]): 1.1 µM; Activity (Leishmania amazonensis [9]): Active |
| CN(CCO)C1=Cc2cccc3cccc(c23)C1=O | > 25 | > 25 | Activity (Leishmania donovani [3]): <25%; Activity (Leishmania amazonensis [4]): <25% |
| O=C1C=C(NCc2ccccc2)c2cccc3cccc1c23 | > 25 | > 25 |  |
| O=C1C=C(N2CCN(c3ncccn3)CC2)c2cccc3cccc1c23 | > 25 | > 25 |  |
| COC1=Cc2cccc3ccc(-c4ccccc4)c(c23)C1=O |  |  | IC50 (Leishmania donovani [10]): 35 to 40 µM |
| O=C1C=Cc2cccc3ccc(Nc4ccccn4)c1c23 | > 25 | > 25 |  |
| O=C1C(N2CCOCC2)=Cc2cccc3cccc1c23 | > 25 | > 25 |  |
| O=C1C=Cc2cccc3ccc(NCCO)c1c23 | 27.4 | > 25 |  |
| O=C1C(Nc2ccccn2)=Cc2cccc3cccc1c23 | > 25 | > 25 |  |
| CN(C)CCNC1=CC(=O)c2cccc3cccc1c23 | 2.1 | 4.3 | CC50 [5]: 95.6 µM; selectivity ratio [6]: 159; Ratio IC50 (Leishmania amazonensis [7]): 3 - 5; IC50 (Leishmania amazonensis [8]): 0.6 µM; Activity (Leishmania amazonensis [9]): Active |
| N#Cc1ccc(Nc2ccc3cccc4c3c2C(=O)C=C4)cc1 | > 25 | > 25 |  |
